# Assay results as given in ChEMBL document CHEMBL4028873, “The Discovery of a Dual TTK Protein Kinase/CDC2-Like Kinase (CLK2) Inhibitor for the Treatment of Triple Negative Breast Cancer Initiated from a Phenotypic Screen” (J Med Chem, 2017).
# Calls of active or inactive are those of the source. The calls are words filed in the database; no cut-off is given here.
# Columns and labels:
# [1] = Metabolic stability in human liver S9 fraction assessed as percent of compound remaining after 60 mins; format: ADME, tissue-based; settings: read-out: Stability
# [2] = Clearance in rat at 2 mg/kg, iv; format: ADME, organism-based; settings: in vivo
# [3] = Volume of distribution at steady state in rat at 2 mg/kg, iv; format: ADME, organism-based; settings: in vivo, read-out: Vdss
# [4] = Mean residence time in rat at 2 mg/kg, iv; format: ADME, organism-based; settings: in vivo
# [5] = biological target: T1, Dual specificity tyrosine-phosphorylation-regulated kinase 1A (Homo sapiens, UniProt Q13627); test: Inhibition of human full length GST-tagged DYRK1A expressed in baculovirus by Z'-LYTE assay
# [6] = biological target: T2, Phosphorylase b kinase gamma catalytic chain, skeletal muscle/heart isoform (Homo sapiens, UniProt Q16816); test: Inhibition of full length human GST-tagged PHKG1 expressed in baculovirus by Z'-LYTE assay
# Target sequence in this assay (Q16816 whole entry, canonical isoform): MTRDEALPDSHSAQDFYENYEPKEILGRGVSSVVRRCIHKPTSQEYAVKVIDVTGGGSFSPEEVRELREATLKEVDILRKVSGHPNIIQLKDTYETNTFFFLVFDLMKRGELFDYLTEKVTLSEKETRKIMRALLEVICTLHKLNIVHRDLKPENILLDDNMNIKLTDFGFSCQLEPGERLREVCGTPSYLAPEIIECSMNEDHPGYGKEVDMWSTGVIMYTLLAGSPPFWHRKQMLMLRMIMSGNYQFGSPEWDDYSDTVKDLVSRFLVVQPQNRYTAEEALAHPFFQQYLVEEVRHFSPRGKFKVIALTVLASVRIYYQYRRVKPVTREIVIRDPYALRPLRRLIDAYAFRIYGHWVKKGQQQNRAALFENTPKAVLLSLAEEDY
# [7] = biological target: T3, Phosphatidylinositol 5-phosphate 4-kinase type-2 gamma (Homo sapiens, UniProt Q8TBX8); test: Inhibition of PIP4K2C in human HCT116 cell lysate after 1 hr by LC-MS/MS analysis relative to control
# T3 sequence (Q8TBX8 whole entry): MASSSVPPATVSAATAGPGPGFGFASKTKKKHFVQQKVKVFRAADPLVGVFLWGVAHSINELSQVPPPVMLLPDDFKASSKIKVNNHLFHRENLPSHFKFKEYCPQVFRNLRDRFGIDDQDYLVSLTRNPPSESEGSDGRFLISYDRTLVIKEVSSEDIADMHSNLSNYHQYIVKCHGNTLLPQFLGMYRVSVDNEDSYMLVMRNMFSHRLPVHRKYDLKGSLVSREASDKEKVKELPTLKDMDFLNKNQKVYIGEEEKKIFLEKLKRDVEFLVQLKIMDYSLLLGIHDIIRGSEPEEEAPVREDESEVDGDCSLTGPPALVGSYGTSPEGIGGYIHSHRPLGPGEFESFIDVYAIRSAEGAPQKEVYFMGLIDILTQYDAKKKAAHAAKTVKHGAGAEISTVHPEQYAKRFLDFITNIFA
# [8] = biological target: c-Jun N-terminal kinase, JNK (Homo sapiens, UniProt P45983+P53779+P45984); test: Inhibition of JNK1/JNK2/JNK3 in human HCT116 cell lysate after 1 hr by LC-MS/MS analysis relative to control
# [9] = biological target: T2, Phosphorylase b kinase gamma catalytic chain, skeletal muscle/heart isoform; test: Binding affinity to PHKG1 in human HCT116 cells at 3 uM after 1 hr by LC-MS/MS analysis relative to control; format: cell-based
# Procedure, shortened: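 ActivX KiNative cellular kinase profiling. HCT-116 cells were grown in RPMI-1640 with 10% FBS and exposed to compound at 3 μM for 1 h, with DMSO-only controls. Cells were then washed with ice-cold PBS, scraped, pelleted and stored at −80 °C. Kinase binding was reported as percent occupancy relative to the untreated controls.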
# Target sequence in this assay (Q16816 whole entry, looked up, canonical isoform): as the sequence (Q16816 whole entry, canonical isoform) above
# ZR-75-30 = test: Antiproliferative activity against human ZR75-30 cells after 3 days by CellTiter-Glo assay; format: cell-based; settings: zr-75-30, 72 h
# Procedure, shortened: (§1)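 Cell lines kept in vendor-recommended growth media; 3-day compound exposure, then CellTiter-Glo luminescence read. Percent inhibition per concentration normalized to DMSO control, triplicate wells.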
# MDA-MB-361 = test: Antiproliferative activity against human MDA-MB-361 cells after 3 days by CellTiter-Glo assay; format: cell-based; settings: mda-mb-361, 72 h; procedure, shortened: as §1
# MDA-MB-468 = test: Antiproliferative activity against human MDA-MB-468 cells after 3 days by CellTiter-Glo assay; format: functional, cell-based; procedure, shortened: as §1
# Mus musculus [10] = test: Toxicity in SCID mouse xenografted with human CAL51 cells assessed as loss in body weight at 20 mg/kg, iv administered every 7 days for 16 days relative to control; format: organism-based; settings: in vivo
# CAL-51 [11] = test: Antiproliferative activity against human CAL51 cells assessed as reduction in cell viability incubated for 12 to 72 hrs followed by compound washout measured after 72 hrs by Cell-Titer Glo assay; format: functional, cell-based
# Procedure, shortened: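 Cal-51 seeded at 3000 cells/well, dosed next day (0.2% DMSO final), triplicate wells; exposure at 37 °C, 5% CO2 for 6, 12, 24, 48 or 72 h, then three medium washes and culture in fresh medium up to 72 h post treatment; viability read by CellTiter-Glo luminescence.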
# CAL-51 [12] = test: Antiproliferative activity against human CAL51 cells xenografted in SCID mouse assessed as tumor growth inhibition at 20 mg/kg, iv administered every 3 days for 16 days relative to control; format: functional; settings: CAL-51, iv, read-out: TGI
# Procedure, shortened: (§2)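 Mice bearing tumors of about 125 mm3 randomized (n = 8−10/group) and given compound intravenously at the listed doses and schedules. Tumors measured twice weekly by digital caliper on long and short axes; volume = width² × length/2.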
# Mus musculus [13] = test: Toxicity in SCID mouse xenografted with human CAL51 cells assessed as loss in body weight at 10 mg/kg, iv administered every 3 days for 16 days relative to control; format: organism-based; settings: in vivo
# CAL-51 [14] = test: Antiproliferative activity against human CAL51 cells xenografted in SCID mouse assessed as tumor growth inhibition at 20 mg/kg, iv administered every 7 days for 16 days relative to control; format: functional; settings: CAL-51, iv, read-out: TGI; procedure, shortened: as §2
# [15] = biological target: Voltage-gated inwardly rectifying potassium channel KCNH2 (Homo sapiens, UniProt Q12809); test: Inhibition of human ERG
# [16] = Clearance in SCID mouse at 5 mg/kg, iv; format: ADME, organism-based; settings: in vivo
# [17] = MRT in SCID mouse at 5 mg/kg, iv; format: ADME, organism-based; settings: in vivo
# [18] = biological target: T4, Dual specificity tyrosine-phosphorylation-regulated kinase 3 (Homo sapiens) (UniProt O43781); settings: 3 uM
# T4 sequence (whole entry): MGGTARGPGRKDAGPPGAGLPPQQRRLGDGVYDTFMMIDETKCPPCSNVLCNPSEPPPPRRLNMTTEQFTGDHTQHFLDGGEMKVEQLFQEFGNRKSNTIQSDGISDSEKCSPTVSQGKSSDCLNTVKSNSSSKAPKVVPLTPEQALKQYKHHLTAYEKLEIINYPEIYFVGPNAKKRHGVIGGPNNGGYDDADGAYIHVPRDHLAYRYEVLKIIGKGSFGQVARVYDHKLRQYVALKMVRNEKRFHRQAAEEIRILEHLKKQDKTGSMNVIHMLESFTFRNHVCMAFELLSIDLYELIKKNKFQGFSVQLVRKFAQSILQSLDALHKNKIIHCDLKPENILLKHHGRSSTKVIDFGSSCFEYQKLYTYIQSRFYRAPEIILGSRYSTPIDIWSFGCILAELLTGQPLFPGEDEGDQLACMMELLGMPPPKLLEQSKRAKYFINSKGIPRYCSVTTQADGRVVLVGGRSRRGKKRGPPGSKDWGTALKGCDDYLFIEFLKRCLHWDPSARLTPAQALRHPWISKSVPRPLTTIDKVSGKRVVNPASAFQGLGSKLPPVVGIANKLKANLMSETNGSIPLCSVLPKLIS
# [19] = biological target: T1, Dual specificity tyrosine-phosphorylation-regulated kinase 1A; settings: 3 uM
# [20] = biological target: T2, Phosphorylase b kinase gamma catalytic chain, skeletal muscle/heart isoform; settings: 3 uM
# Target sequence in this assay (Q16816 whole entry, looked up, canonical isoform): as the sequence (Q16816 whole entry, canonical isoform) above
# Voltage-gated inwardly rectifying potassium channel KCNH2, sequence (Q12809 whole entry): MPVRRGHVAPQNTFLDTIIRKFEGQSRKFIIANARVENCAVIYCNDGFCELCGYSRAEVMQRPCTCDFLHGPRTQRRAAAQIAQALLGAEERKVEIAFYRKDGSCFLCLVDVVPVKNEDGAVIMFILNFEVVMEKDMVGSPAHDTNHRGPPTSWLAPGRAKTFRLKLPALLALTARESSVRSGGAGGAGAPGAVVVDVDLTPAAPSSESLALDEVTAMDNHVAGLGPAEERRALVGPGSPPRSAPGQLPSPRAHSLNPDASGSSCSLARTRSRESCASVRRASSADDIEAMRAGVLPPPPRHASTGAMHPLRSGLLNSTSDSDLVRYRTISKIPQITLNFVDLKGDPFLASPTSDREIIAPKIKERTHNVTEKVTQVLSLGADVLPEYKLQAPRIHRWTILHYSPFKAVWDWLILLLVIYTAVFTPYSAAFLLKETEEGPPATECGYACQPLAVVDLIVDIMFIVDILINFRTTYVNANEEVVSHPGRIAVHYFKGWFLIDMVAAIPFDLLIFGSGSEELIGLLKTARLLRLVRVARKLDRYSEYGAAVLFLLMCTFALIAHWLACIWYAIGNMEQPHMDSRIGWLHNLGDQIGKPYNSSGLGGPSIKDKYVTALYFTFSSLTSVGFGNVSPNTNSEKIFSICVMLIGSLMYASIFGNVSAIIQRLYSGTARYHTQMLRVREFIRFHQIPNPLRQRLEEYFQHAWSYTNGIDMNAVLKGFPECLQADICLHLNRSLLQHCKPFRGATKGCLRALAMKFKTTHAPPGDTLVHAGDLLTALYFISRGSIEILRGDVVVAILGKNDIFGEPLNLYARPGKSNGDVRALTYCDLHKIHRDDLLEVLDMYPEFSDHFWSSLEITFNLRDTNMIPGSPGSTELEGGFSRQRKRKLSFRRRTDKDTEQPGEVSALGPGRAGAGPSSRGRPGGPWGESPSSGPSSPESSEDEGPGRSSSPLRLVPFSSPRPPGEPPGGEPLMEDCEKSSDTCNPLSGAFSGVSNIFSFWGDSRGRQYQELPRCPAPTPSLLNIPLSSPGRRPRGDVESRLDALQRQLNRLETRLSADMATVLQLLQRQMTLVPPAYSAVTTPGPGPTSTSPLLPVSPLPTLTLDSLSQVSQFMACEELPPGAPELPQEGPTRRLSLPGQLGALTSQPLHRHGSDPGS
structure (smiles),measurement,setting,value
CNC(=O)c1ccc(Nc2nc(OC3CCCC3)c3c(-c4ccc5nc(C)oc5c4)c[nH]c3n2)c(OC)c1,remaining at 1 h,[1],91%
same,clearance,[2],9.3 mL/min/kg
same,Vd,[3],2.3 L/kg
same,MRT,[4],4.1 h
same,IC50,[5],104 nM
same,IC50,[6],136 nM
same,IC50,[7],1300 nM
same,IC50,[8],680 nM
same,Activity,[9],26%
same,Activity,ZR-75-30,Non-Toxic
same,Activity,MDA-MB-361,Non-Toxic
same,Activity,MDA-MB-468,Active
same,Activity,Mus musculus [10],Non-Toxic
same,Activity,CAL-51 [11],Active
same,inhibition in vivo at 20 mg/kg,CAL-51 [12],71%
same,Activity,Mus musculus [13],5%
same,inhibition in vivo at 20 mg/kg,CAL-51 [14],70%
same,IC50,[15],> 33000 nM
same,clearance,[16],8.48 mL/min/kg
same,MRT,[17],5.2 h
same,inhibition,[18],> 80%
same,inhibition,[19],> 80%
same,inhibition,[20],> 80%
